From ChEMBL document CHEMBL4038302, “Fibroblast Activation Protein α Activated Tripeptide Bufadienolide Antitumor Prodrug with Reduced Cardiotoxicity” (J Med Chem, 2017)
Each block holds one compound with its values, some of them ahead of it.

Columns and labels:
[1] = target: T1, Prolyl endopeptidase FAP (Homo sapiens, UniProt Q12884); test: Prodrug activation assessed as recombinant human FAP-alpha mediated 5-((3S,5R,8R,9S,10S,11S,13R,14S,17R)-3-(2-(4-aminophenyl)acetyl)-11,14-dihydroxy-10,13-dimethyl-12-oxohexadecahydro-1H-cyclopenta[a]phenanthren-17-yl)-2H-pyran-2-one formation by measuring intrinsic clearance at 40 umol/L after 6 hrs by UPLC-MS/MS analysis; settings: 40 µM
T1 sequence (Q12884 whole entry): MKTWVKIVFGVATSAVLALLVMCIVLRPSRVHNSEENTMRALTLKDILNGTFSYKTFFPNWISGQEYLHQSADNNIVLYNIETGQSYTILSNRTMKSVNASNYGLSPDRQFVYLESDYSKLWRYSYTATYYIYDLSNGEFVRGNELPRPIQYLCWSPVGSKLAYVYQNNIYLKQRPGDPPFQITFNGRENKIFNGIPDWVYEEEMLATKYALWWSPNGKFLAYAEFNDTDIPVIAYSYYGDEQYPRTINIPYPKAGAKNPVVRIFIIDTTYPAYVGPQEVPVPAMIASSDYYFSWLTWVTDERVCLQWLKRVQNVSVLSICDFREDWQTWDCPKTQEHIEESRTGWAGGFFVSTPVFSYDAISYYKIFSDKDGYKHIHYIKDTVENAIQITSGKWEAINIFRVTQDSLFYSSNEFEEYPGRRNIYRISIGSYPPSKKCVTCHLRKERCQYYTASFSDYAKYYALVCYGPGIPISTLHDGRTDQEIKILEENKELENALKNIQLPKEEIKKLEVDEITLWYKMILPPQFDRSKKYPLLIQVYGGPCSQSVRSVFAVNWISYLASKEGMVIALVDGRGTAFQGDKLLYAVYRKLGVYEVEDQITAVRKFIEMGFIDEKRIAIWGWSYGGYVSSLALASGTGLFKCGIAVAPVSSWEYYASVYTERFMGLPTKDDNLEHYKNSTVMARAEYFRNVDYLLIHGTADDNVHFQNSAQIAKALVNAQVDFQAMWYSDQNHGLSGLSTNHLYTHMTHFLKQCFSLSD

[2] = target: T1, Prolyl endopeptidase FAP; test: (§1) Prodrug activation assessed as Vmax for recombinant human FAP-alpha mediated (S)-((3S,5R,8R,9S,10S,11S,13R,14S,17R)-11,14-dihydroxy-10,13-dimethyl-12-oxo-17-(2-oxo-2H-pyran-5-yl)hexadecahydro-1H-cyclopenta[a]phenanthren-3-yl) 2-amino-3-phenylpropanoate formation after 90 mins by UPLC-MS/MS analysis; settings: 1.5 h
Method in brief: (§2)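 Prodrug at 0.625–40 μmol/L incubated with rhFAPα at 0.45 μg/mL and internal standard in 0.2 mL PBS, pH 7.4, at 37 °C for 90 min. Quenched with MeCN and spun at 18 000g for 15 min; product measured by UPLC-MS/MS. S50 and Vmax fitted with an allosteric sigmoidal model; CLint = Vmax/S50. Three independent experiments.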

[3] = target: T1, Prolyl endopeptidase FAP; test: Prodrug activation assessed as recombinant human FAP-alpha mediated (S)-((3S,5R,8R,9S,10S,11S,13R,14S,17R)-11,14-dihydroxy-10,13-dimethyl-12-oxo-17-(2-oxo-2H-pyran-5-yl)hexadecahydro-1H-cyclopenta[a]phenanthren-3-yl) 2-amino-3-phenylpropanoate formation at 40 umol/L after 6 hrs in presence of FAP-alpha inhibitor talabostat by UPLC-MS/MS analysis; settings: 40 µM
Method in brief: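 Prodrug at 40 μmol/L incubated with rhFAPα at 0.45 μg/mL in 0.2 mL buffer at 37 °C for 6 h, with bufalin at 2 μmol/L as internal standard. Stopped with acetonitrile and spun at 18 000g for 15 min. Released active form measured by UPLC-MS/MS via peak-area ratio against a standard curve of 0.625–40 μmol/L.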

[4] = target: T1, Prolyl endopeptidase FAP; test: as §1, with “as” for “as Vmax for”, “formation by measuring intrinsic clearance” for “formation”; settings: 1.5 h; method in brief: as §2
[5] = target: T1, Prolyl endopeptidase FAP; test: as §1, with “as” for “as Vmax for”, “2-amino-3-phenylpropanoate by measuring concentration of test compound gives half-maximal activity” for “2-amino-3-phenylpropanoate”; settings: 1.5 h; method in brief: as §2
[6] = target: T1, Prolyl endopeptidase FAP; test: (§3) Prodrug activation assessed as Vmax for recombinant human FAP-alpha mediated (2S,3S)-((3S,5R,8R,9S,10S,11S,13R,14S,17R)-11,14-dihydroxy-10,13-dimethyl-12-oxo-17-(2-oxo-2H-pyran-5-yl)hexadecahydro-1H-cyclopenta[a]phenanthren-3-yl) 2-amino-3-methylpentanoate formation after 90 mins by UPLC-MS/MS analysis; settings: 1.5 h; method in brief: as §2
[7] = target: T1, Prolyl endopeptidase FAP; test: as §3, with “as” for “as Vmax for”, “formation by measuring intrinsic clearance” for “formation”; settings: 1.5 h; method in brief: as §2
[8] = target: T1, Prolyl endopeptidase FAP; test: as §3, with “as” for “as Vmax for”, “2-amino-3-methylpentanoate by measuring concentration of test compound gives half-maximal activity” for “2-amino-3-methylpentanoate”; settings: 1.5 h; method in brief: as §2

CL [1]: 7070 µL/min/mg
Structure (SMILES): C[C@]12CC[C@H](OC(=O)Cc3ccc(NC(=O)[C@@H]4CCCN4C(=O)CNC(=O)OCc4ccccc4)cc3)C[C@H]1CC[C@@H]1[C@@H]2[C@H](O)C(=O)[C@]2(C)[C@@H](c3ccc(=O)oc3)CC[C@]12O

Vmax [2]: 0.366 µmol/min/mg
Drug metabolism [3]: Metabolite_Notdetected
CL [4]: 42360 µL/min/mg
S50 [5]: 8.64 µmol/L
Structure (SMILES): C[C@]12CC[C@H](OC(=O)[C@H](Cc3ccccc3)NC(=O)[C@@H]3CCCN3C(=O)CNC(=O)OCc3ccccc3)C[C@H]1CC[C@@H]1[C@@H]2[C@H](O)C(=O)[C@]2(C)[C@@H](c3ccc(=O)oc3)CC[C@]12O

Vmax [6]: 0.014 µmol/min/mg
CL [7]: 1590 µL/min/mg
S50 [8]: 8.82 µmol/L
Structure (SMILES): CC[C@H](C)[C@H](NC(=O)[C@@H]1CCCN1C(=O)CNC(=O)OCc1ccccc1)C(=O)O[C@H]1CC[C@@]2(C)[C@H](CC[C@@H]3[C@@H]2[C@H](O)C(=O)[C@]2(C)[C@@H](c4ccc(=O)oc4)CC[C@]32O)C1
